Assays:
Format in all cases: functional
[1] = test system: Biomphalaria peregrina; test: Molluscicidal activity against Biomphalaria peregrina assessed as mortality at 20 ppm after 24 hrs
Method in brief: (§1)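 WHO protocol on adult snails, seven per beaker, each concentration in triplicate. Test solutions in water with MeOH ≤5% v/v; same-volume solvent controls. After 24 h exposure, snails were rinsed in dechlorinated tap water and kept 24 h to recover in dechlorinated tap water with lettuce leaves. Percent mortality was then recorded at the stated ppm.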

[2] = test system: Biomphalaria peregrina; test: Molluscicidal activity against Biomphalaria peregrina assessed as mortality at 40 ppm after 24 hrs; method in brief: as §1
[3] = test system: Biomphalaria peregrina; test: Molluscicidal activity against Biomphalaria peregrina assessed as mortality at 1 ppm after 24 hrs; method in brief: as §1
[4] = test system: Biomphalaria peregrina; test: Molluscicidal activity against Biomphalaria peregrina after 24 hrs; conditions: for LC50: Biomphalaria peregrina, 24 h, read-out: LD50 (the source's name)
Method in brief: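 Adult snails (seven per concentration, triplicate) exposed 24 h to test solutions in water with MeOH ≤5% v/v, per the WHO protocol. Snails were then washed and held 24 h in dechlorinated tap water with lettuce leaves before mortality was scored. Solvent-only negative control; 10 ppm CuSO₄ positive control.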

[5] = test system: Biomphalaria peregrina; test: Molluscicidal activity against Biomphalaria peregrina assessed as mortality at 10 ppm after 24 hrs; method in brief: as §1
[6] = test system: Biomphalaria peregrina; test: Molluscicidal activity against Biomphalaria peregrina assessed as mortality at 5 ppm after 24 hrs; method in brief: as §1
[7] = test system: Biomphalaria peregrina; test: Molluscicidal activity against Biomphalaria peregrina assessed as mortality at 0.5 ppm after 24 hrs; method in brief: as §1
[8] = test system: Oncomelania hupensis; test: Molluscicidal activity against Oncomelania hupensis; conditions: read-out: LD50 (the source's name)
[9] = test system: Biomphalaria alexandrina; test: Molluscicidal activity against Biomphalaria alexandrina; conditions: read-out: LD50 (the source's name)
[10] = test system: Biomphalaria pfeifferi; test: Molluscicidal activity against Biomphalaria pfeifferi; conditions: read-out: LD50 (the source's name)

Row | SMILES | Activity [1] | Activity [2] | Activity [3] | LD90 [4] | LC50 [4] | Activity [5] | Activity [6] | Activity [7] | LD100 [4] | LC50 [8] | LC50 [9] | LC50 [10]
1 | CC/C=C(\OC(C)=O)C1=C(OC(C)=O)C(C)(CC=C(C)C)C(OC(C)=O)=C(Cc2c(OC)cc(OC(C)=O)c(C(=O)CCCCC)c2OC(C)=O)C1=O (stereo unspecified) | 24% | 81% | 0% | 58.4 µM | 40.6 µM | 0% | 0% | – | – | – | – | –
2 | CCCC(=O)C1=C(O)C(C)(CC=C(C)C)C(O)=C(Cc2c(OC)cc(O)c(C(=O)CCC)c2O)C1=O (stereo unspecified) | – | – | 10% | 9 µM | 5.8 µM | – | 95% | 0% | – | – | – | –
3 | CCCCCC(=O)c1c(O)cc(OC)c(CC2=C(O)C(C)(CC=C(C)C)C(O)=C(C(=O)CCC)C2=O)c1O (stereo unspecified) | – | – | 57% | 2.6 µM | 1.8 µM | – | 100% | 10% | <=5 ppm | – | – | –
4 | CC/C=C(\OC(C)=O)C1=C(OC(C)=O)C(C)(CC=C(C)C)C(OC(C)=O)=C(Cc2c(OC)cc(OC(C)=O)c(C(=O)CCC)c2OC(C)=O)C1=O (stereo unspecified) | – | – | 0% | 20.7 µM | 14.9 µM | 43% | 5% | – | – | – | – | –
5 | O=C(Nc1ccc([N+](=O)[O-])cc1Cl)c1cc(Cl)ccc1O [NICLOSAMIDE] | – | – | – | – | – | – | – | – | – | ≤ 0.5 µg/mL | ≤ 0.5 µg/mL | ≤ 0.5 µg/mL

Source: ChEMBL document CHEMBL1151829, “Molluscicidal Phloroglucinols from the Fern Elaphoglossum piloselloides” (2009)
